Source: ChEMBL document CHEMBL1156133, “Losartan-antioxidant hybrids: novel molecules for the prevention of hypertension-induced cardiovascular damage” (J Med Chem, 2009)
Active and inactive are the calls of the source. The rule behind the calls is not given here.

How the values were obtained:
Rattus norvegicus [1] = assay: Antihypertensive activity in Wistar rat assessed as change in blood ALT level at 10 mg/kg/day, po measured after 8 weeks in presence of losartan; assay type: functional
Rattus norvegicus [2] = assay: Antihypertensive activity in Wistar rat assessed as change in blood protein level at 10 mg/kg/day, po measured after 8 weeks in presence of losartan; assay type: functional
Outline: (§1)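 Two-month-old male Wistar rats given L-NAME in drinking water (20 mg/kg/day) for 8 weeks; from week 4, test treatments also in drinking water daily (12.00-18.00 h). Sacrificed under halothane anesthesia at 8 weeks; serum biochemical parameters measured by automatic analyzer. Mean ± SEM of 10 rats; nonparametric statistics.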

Rattus norvegicus [3] = assay: Antihypertensive activity in Wistar rat assessed as change in blood AST level at 10 mg/kg/day, po measured after 8 weeks; assay type: functional
Rattus norvegicus [4] = assay: Antihypertensive activity in Wistar rat assessed as decrease in L-NAME-induced collagen 1 level in vessel walls at 10 mg/kg/day, po for 4 weeks in presence of losartan; assay type: functional, organism-based
Outline: (§2)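 Male Wistar rats on L-NAME in drinking water (20 mg/kg/day) for 8 weeks, treatments in drinking water for the last 4 weeks. Thoracic aorta lysates run on SDS-PAGE and Western blotted for collagen type I, fibronectin or HNE-lysine, with β-tubulin as loading control; ECL detection, densitometry. Expressed as percent of basal; mean ± SEM of 10 experiments.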

Rattus norvegicus [5] = assay: Antihypertensive activity in Wistar rat assessed as change in blood creatinine level at 10 mg/kg/day, po measured after 8 weeks in presence of losartan; assay type: functional; outline: as §1
Rattus norvegicus [6] = assay: Antihypertensive activity in Wistar rat assessed as decrease in L-NAME-induced fibronectin content in vessel walls at 10 mg/kg/day, po for 4 weeks in presence of losartan; assay type: functional, organism-based; outline: as §2
Rattus norvegicus [7] = assay: Antihypertensive activity in Wistar rat assessed as change in blood Na+ level at 10 mg/kg/day, po measured after 8 weeks; assay type: functional
Rattus norvegicus [8] = assay: Antihypertensive activity in Wistar rat assessed as change in blood cholesterol level at 10 mg/kg/day, po measured after 8 weeks in presence of losartan; assay type: functional
Rattus norvegicus [9] = assay: Antihypertensive activity in Wistar rat assessed as change in blood glucose level at 10 mg/kg/day, po measured after 8 weeks in presence of losartan; assay type: functional; outline: as §1
Rattus norvegicus [10] = assay: Antihypertensive activity in Wistar rat assessed as change in blood calcium level at 10 mg/kg/day, po measured after 8 weeks in presence of losartan; assay type: functional
Rattus norvegicus [11] = assay: Antihypertensive activity in Wistar rat assessed as change in blood urea level at 10 mg/kg/day, po measured after 8 weeks; assay type: functional; outline: as §1
Rattus norvegicus [12] = assay: Antihypertensive activity in Wistar rat assessed as change in blood triglyceride level at 10 mg/kg/day, po measured after 8 weeks; assay type: functional; outline: as §1
Rattus norvegicus [13] = assay: Antihypertensive activity in Wistar rat assessed as decrease in L-NAME-induced HNE-lysine accumulation in vessel walls at 10 mg/kg/day, po for 4 weeks in presence of losartan; assay type: functional, organism-based; outline: as §2
Rattus norvegicus [14] = assay: Plasma concentration in po dosed Wistar rat assessed as EXP-3174 level after 4 weeks in presence of losartan; assay type: ADME, organism-based; conditions: in vivo, 672 h
Outline: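 Separate groups of Wistar rats dosed in drinking water for 4 weeks (n = 4-6 per group), then sacrificed and plasma analyzed by HPLC-MS/MS (triple quadrupole, electrospray), isocratic MeOH/water with 0.1% formic acid, 40 °C. Two plasma samples per animal; mean ± SEM.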

Rattus norvegicus [15] = assay: Antihypertensive activity in Wistar rat assessed as change in blood cholesterol level at 10 mg/kg/day, po measured after 8 weeks; assay type: functional
Rattus norvegicus [16] = assay: Antihypertensive activity in Wistar rat assessed as change in blood LDH level at 10 mg/kg/day, po measured after 8 weeks; assay type: functional
Rattus norvegicus [17] = assay: Antihypertensive activity in Wistar rat assessed as change in blood Na+ level at 10 mg/kg/day, po measured after 8 weeks in presence of losartan; assay type: functional
Rattus norvegicus [18] = assay: Antihypertensive activity in Wistar rat assessed as change in blood glucose level at 10 mg/kg/day, po measured after 8 weeks; assay type: functional; outline: as §1
Rattus norvegicus [19] = assay: Antihypertensive activity in Wistar rat assessed as change in blood AST level at 10 mg/kg/day, po measured after 8 weeks in presence of losartan; assay type: functional
Rattus norvegicus [20] = assay: Antihypertensive activity in Wistar rat assessed as change in blood LDH level at 10 mg/kg/day, po measured after 8 weeks in presence of losartan; assay type: functional
Rattus norvegicus [21] = assay: Antihypertensive activity in Wistar rat assessed as change in blood calcium level at 10 mg/kg/day, po measured after 8 weeks; assay type: functional
Rattus norvegicus [22] = assay: Antihypertensive activity in Wistar rat assessed as change in blood ALT level at 10 mg/kg/day, po measured after 8 weeks; assay type: functional
Rattus norvegicus [23] = assay: Antihypertensive activity in Wistar rat assessed as change in blood […] level at 10 mg/kg/day, po measured after 8 weeks; assay type: functional
Rattus norvegicus [24] = assay: Antihypertensive activity in Wistar rat assessed as change in blood protein level at 10 mg/kg/day, po measured after 8 weeks; assay type: functional; outline: as §1
Rattus norvegicus [25] = assay: Antihypertensive activity in Wistar rat assessed as change in blood urea level at 10 mg/kg/day, po measured after 8 weeks in presence of losartan; assay type: functional; outline: as §1
Rattus norvegicus [26] = assay: Antihypertensive activity in Wistar rat assessed as change in blood […] level at 10 mg/kg/day, po measured after 8 weeks in presence of losartan; assay type: functional
Rattus norvegicus [27] = assay: Antihypertensive activity in Wistar rat assessed as change in blood creatinine level at 10 mg/kg/day, po measured after 8 weeks; assay type: functional; outline: as §1
Rattus norvegicus [28] = assay: Antihypertensive activity in Wistar rat assessed as change in blood triglyceride level at 10 mg/kg/day, po measured after 8 weeks in presence of losartan; assay type: functional; outline: as §1

Question: With `O=C(O)CCc1ccc(O)c(O)c1` [DIHYDROCAFFEIC ACID] as the compound, how does the Activity (Rattus norvegicus [1]) read?
Answer: 22 IU/L

Question: And the Activity (Rattus norvegicus [2])?
Answer: 4 g/dL

Question: And the Activity (Rattus norvegicus [3])?
Answer: 77 IU/L

Question: And the Activity (Rattus norvegicus [4])?
Answer: Active

Question: And the Activity (Rattus norvegicus [5])?
Answer: 0.44 mg/dL

Question: And the Activity (Rattus norvegicus [6])?
Answer: Active

Question: And the Activity (Rattus norvegicus [7])?
Answer: 148 mmol/L

Question: What about the Activity (Rattus norvegicus [8]) of the same compound?
Answer: 54 mg/dL

Question: And the Activity (Rattus norvegicus [9])?
Answer: 168 mg/dL

Question: What about the Activity (Rattus norvegicus [10]) of the same compound?
Answer: 8.5 mg/dL

Question: And the Activity (Rattus norvegicus [11])?
Answer: 27 mg/dL

Question: And the Activity (Rattus norvegicus [12])?
Answer: 70 mg/dL

Question: What about the Activity (Rattus norvegicus [13]) of the same compound?
Answer: Active

Question: And the concentration (Rattus norvegicus [14])?
Answer: 19.4 nM

Question: What about the Activity (Rattus norvegicus [15]) of the same compound?
Answer: 58 mg/dL

Question: What about the Activity (Rattus norvegicus [16]) of the same compound?
Answer: 591 IU/L

Question: What about the Activity (Rattus norvegicus [17]) of the same compound?
Answer: 148 mmol/L

Question: And the Activity (Rattus norvegicus [18])?
Answer: 170 mg/dL

Question: What about the Activity (Rattus norvegicus [19]) of the same compound?
Answer: 93 IU/L

Question: And the Activity (Rattus norvegicus [20])?
Answer: 610 IU/L

Question: And the Activity (Rattus norvegicus [21])?
Answer: 8.8 mg/dL

Question: What about the Activity (Rattus norvegicus [22]) of the same compound?
Answer: 24 IU/L

Question: And the Activity (Rattus norvegicus [23])?
Answer: 4.1 mmol/L

Question: And the Activity (Rattus norvegicus [24])?
Answer: 5.2 g/dL

Question: What about the Activity (Rattus norvegicus [25]) of the same compound?
Answer: 24 mg/dL

Question: What about the Activity (Rattus norvegicus [26]) of the same compound?
Answer: 4.2 mmol/L

Question: What about the Activity (Rattus norvegicus [27]) of the same compound?
Answer: 0.47 mg/dL

Question: What about the Activity (Rattus norvegicus [28]) of the same compound?
Answer: 69 mg/dL
